Source: ChEMBL document CHEMBL1687785, “ampG gene of Pseudomonas aeruginosa and its role in β-lactamase expression” (2010)
Converted amounts (≈) assume the structure as drawn.

How the values were obtained:
Assay type in all cases: functional
Escherichia coli = assay: Antimicrobial activity against gentamycin resistant Escherichia coli SNO301-1 harboring pEC1C carrying ampC, ampR from Enterobacter cloacae after 16 to 20 hrs by broth microdilution method
How it was run: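 CLSI broth microdilution: serial 2-fold β-lactam dilutions in Mueller-Hinton broth, inoculum about 10^4 cells from starter cultures at OD600 0.5; MIC read as lowest concentration preventing growth after 16 to 20 h at 37°C; triplicate determinations.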

Pseudomonas aeruginosa [1] = assay: Antimicrobial activity against ampG deficient Pseudomonas aeruginosa PAK after 16 to 20 hrs by broth microdilution method
How it was run: (§1)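 CLSI broth microdilution in Mueller-Hinton broth, serial 2-fold antibiotic dilutions. Inoculum about 10^4 cells per well, taken from starter cultures grown to OD600 0.5. MIC was the lowest antibiotic concentration preventing growth after 16 to 20 h at 37°C. Each MIC was determined in triplicate.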

Pseudomonas aeruginosa [2] = assay: Antimicrobial activity against ampGh1 deficient Pseudomonas aeruginosa PAK after 16 to 20 hrs by broth microdilution method; how it was run: as §1
Pseudomonas aeruginosa [3] = assay: Antimicrobial activity against ampG deficient Pseudomonas aeruginosa PAO1 harboring pUCP24 conferring resistance to gentamycin after 16 to 20 hrs by broth microdilution method; how it was run: as §1
Pseudomonas aeruginosa [4] = assay: Antimicrobial activity against ampG deficient Pseudomonas aeruginosa PAO1 harboring pZY0908 conferring resistance to gentamycin after 16 to 20 hrs by broth microdilution method; how it was run: as §1
Pseudomonas aeruginosa [5] = assay: Antimicrobial activity against ampG deficient Pseudomonas aeruginosa PAK harboring pZY0901 conferring resistance to gentamycin after 16 to 20 hrs by broth microdilution method; how it was run: as §1
Pseudomonas aeruginosa [6] = assay: Antimicrobial activity against Pseudomonas aeruginosa PAK after 16 to 20 hrs by broth microdilution method
How it was run: (§2)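 CLSI broth microdilution: 2-fold serial antibiotic dilutions in Mueller-Hinton broth, inoculated with about 10^4 cells per 100 μl from starter cultures grown to OD600 0.5. MIC is the lowest concentration preventing growth after 16-20 h at 37°C. Triplicate.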

Pseudomonas aeruginosa [7] = assay: Antimicrobial activity against ampD, ampDh2, ampDh3 and ampG deficient Pseudomonas aeruginosa PAO1 harboring pUCP24 conferring resistance to gentamycin after 16 to 20 hrs by broth microdilution method; how it was run: as §1
Pseudomonas aeruginosa [8] = assay: Antimicrobial activity against ampD, ampDh2, ampDh3 and ampG deficient Pseudomonas aeruginosa PAO1 after 16 to 20 hrs by broth microdilution method; how it was run: as §1
Pseudomonas aeruginosa [9] = assay: Antimicrobial activity against ampD, ampDh2, ampDh3 and ampG deficient Pseudomonas aeruginosa PAO1 harboring pZY0901 conferring resistance to gentamycin after 16 to 20 hrs by broth microdilution method; how it was run: as §1
Pseudomonas aeruginosa [10] = assay: Antimicrobial activity against Pseudomonas aeruginosa PAO1 after 16 to 20 hrs by broth microdilution method in presence of 120 uM carbonyl cyanide m-chlorophenyl-hydrazone
How it was run: (§3)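 CLSI broth microdilution in Mueller-Hinton broth with CCCP added from a 10 mM DMSO stock to 120 μM final, alongside 2-fold serial antibiotic dilutions. Inoculum from starter cultures grown to OD600 0.5. MIC is the lowest concentration preventing growth after 16-20 h at 37°C. Triplicate.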

Pseudomonas aeruginosa [11] = assay: Antimicrobial activity against ampGh1 deficient Pseudomonas aeruginosa PAO1 after 16 to 20 hrs by broth microdilution method in presence of 120 uM carbonyl cyanide m-chlorophenyl-hydrazone
How it was run: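 Serial 2-fold dilutions of β-lactam in Mueller-Hinton broth with CCCP added from a 10 mM DMSO stock to 120 μM final; inoculum about 10^4 cells from cultures grown to OD600 0.5; MIC taken as lowest concentration preventing growth after 16 to 20 h at 37°C; triplicate.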

Pseudomonas aeruginosa [12] = assay: Antimicrobial activity against ampG, ampGh1 deficient Pseudomonas aeruginosa PAO1 after 16 to 20 hrs by broth microdilution method in presence of 120 uM carbonyl cyanide m-chlorophenyl-hydrazone
How it was run: (§4)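 CLSI broth microdilution in Mueller-Hinton broth with serial antibiotic dilutions. CCCP was added from a 10 mM DMSO stock to 120 μM final, then the bacterial culture was added as inoculum (about 10^4 cells from OD600 0.5 starter cultures). MIC was the lowest concentration preventing growth after 16 to 20 h at 37°C, run in triplicate.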

Pseudomonas aeruginosa [13] = assay: Antimicrobial activity against ampG, ampGh1 deficient Pseudomonas aeruginosa PAK after 16 to 20 hrs by broth microdilution method in presence of 120 uM carbonyl cyanide m-chlorophenyl-hydrazone; how it was run: as §4
Pseudomonas aeruginosa [14] = assay: Antimicrobial activity against ampG deficient Pseudomonas aeruginosa PAK harboring pUCP24 conferring resistance to gentamycin after 16 to 20 hrs by broth microdilution method in presence of 120 uM carbonyl cyanide m-chlorophenyl-hydrazone; how it was run: as §4
Pseudomonas aeruginosa [15] = assay: Antimicrobial activity against ampD, ampDh2, ampDh3 and ampG deficient Pseudomonas aeruginosa PAO1 after 16 to 20 hrs by broth microdilution method in presence of 120 uM carbonyl cyanide m-chlorophenyl-hydrazone; how it was run: as §4
Pseudomonas aeruginosa [16] = assay: Antimicrobial activity against ampD, ampDh2, ampDh3 and ampGh1 deficient Pseudomonas aeruginosa PAO1 after 16 to 20 hrs by broth microdilution method in presence of 120 uM carbonyl cyanide m-chlorophenyl-hydrazone; how it was run: as §4
Pseudomonas aeruginosa [17] = assay: Antimicrobial activity against ampD, ampDh2, ampDh3 and ampG deficient Pseudomonas aeruginosa PAO1 harboring pZY0901 conferring resistance to gentamycin after 16 to 20 hrs by broth microdilution method in presence of 120 uM carbonyl cyanide m-chlorophenyl-hydrazone; how it was run: as §4
Pseudomonas aeruginosa [18] = assay: Antimicrobial activity against Pseudomonas aeruginosa isolate 1 obtained from cystic fibrosis patients after 16 to 20 hrs by broth microdilution method; how it was run: as §2
Pseudomonas aeruginosa [19] = assay: Antimicrobial activity against Pseudomonas aeruginosa isolate 2 obtained from cystic fibrosis patients after 16 to 20 hrs by broth microdilution method in presence of 120 uM carbonyl cyanide m-chlorophenyl-hydrazone; how it was run: as §4
Pseudomonas aeruginosa [20] = assay: Antimicrobial activity against Pseudomonas aeruginosa isolate 4 obtained from cystic fibrosis patients after 16 to 20 hrs by broth microdilution method in presence of 120 uM carbonyl cyanide m-chlorophenyl-hydrazone; how it was run: as §4
Pseudomonas aeruginosa [21] = assay: Antimicrobial activity against Pseudomonas aeruginosa isolate 4 obtained from cystic fibrosis patients after 16 to 20 hrs by broth microdilution method; how it was run: as §1
Pseudomonas aeruginosa [22] = assay: Antimicrobial activity against Pseudomonas aeruginosa isolate 5 obtained from cystic fibrosis patients after 16 to 20 hrs by broth microdilution method in presence of 120 uM carbonyl cyanide m-chlorophenyl-hydrazone; how it was run: as §4
Pseudomonas aeruginosa [23] = assay: Antimicrobial activity against Pseudomonas aeruginosa isolate 5 obtained from cystic fibrosis patients after 16 to 20 hrs by broth microdilution method; how it was run: as §1
Pseudomonas aeruginosa [24] = assay: Antimicrobial activity against Pseudomonas aeruginosa isolate 8 obtained from cystic fibrosis patients after 16 to 20 hrs by broth microdilution method in presence of 120 uM carbonyl cyanide m-chlorophenyl-hydrazone; how it was run: as §4
Pseudomonas aeruginosa [25] = assay: Antimicrobial activity against Pseudomonas aeruginosa isolate 8 obtained from cystic fibrosis patients after 16 to 20 hrs by broth microdilution method; how it was run: as §1
Pseudomonas aeruginosa [26] = assay: Antimicrobial activity against Pseudomonas aeruginosa isolate 10 obtained from cystic fibrosis patients after 16 to 20 hrs by broth microdilution method in presence of 120 uM carbonyl cyanide m-chlorophenyl-hydrazone; how it was run: as §3
Pseudomonas aeruginosa [27] = assay: Antimicrobial activity against Pseudomonas aeruginosa isolate 11 obtained from cystic fibrosis patients after 16 to 20 hrs by broth microdilution method in presence of 120 uM carbonyl cyanide m-chlorophenyl-hydrazone; how it was run: as §3
Pseudomonas aeruginosa [28] = assay: Antimicrobial activity against Pseudomonas aeruginosa isolate 11 obtained from cystic fibrosis patients after 16 to 20 hrs by broth microdilution method; how it was run: as §2
Pseudomonas aeruginosa [29] = assay: Antimicrobial activity against Pseudomonas aeruginosa isolate 13 obtained from cystic fibrosis patients after 16 to 20 hrs by broth microdilution method; how it was run: as §2

CC1(C)S[C@@H]2[C@H](NC(=O)[C@H](N)c3ccccc3)C(=O)N2[C@H]1C(=O)O [AMPICILLIN]
MIC (Escherichia coli): 1020 µg/mL (≈ 2930 µM) | MIC (Pseudomonas aeruginosa [1]): 32 µg/mL (≈ 91.6 µM) | MIC (Pseudomonas aeruginosa [2]): 512 µg/mL (≈ 1470 µM) | MIC (Pseudomonas aeruginosa [3]): 32 µg/mL (≈ 91.6 µM) | MIC (Pseudomonas aeruginosa [4]): 32 µg/mL (≈ 91.6 µM) | MIC (Pseudomonas aeruginosa [5]): 512 µg/mL (≈ 1470 µM) | MIC (Pseudomonas aeruginosa [6]): 512 µg/mL (≈ 1470 µM) | MIC (Pseudomonas aeruginosa [7]): 16 µg/mL (≈ 45.8 µM) | MIC (Pseudomonas aeruginosa [8]): 16 µg/mL (≈ 45.8 µM) | MIC (Pseudomonas aeruginosa [9]): 1020 µg/mL (≈ 2930 µM) | MIC (Pseudomonas aeruginosa [10]): 128 µg/mL | MIC (Pseudomonas aeruginosa [11]): 256 µg/mL | MIC (Pseudomonas aeruginosa [12]): 32 µg/mL | MIC (Pseudomonas aeruginosa [13]): 32 µg/mL | MIC (Pseudomonas aeruginosa [14]): 32 µg/mL | MIC (Pseudomonas aeruginosa [15]): 16 µg/mL | MIC (Pseudomonas aeruginosa [16]): 64 µg/mL | MIC (Pseudomonas aeruginosa [17]): 32 µg/mL | MIC (Pseudomonas aeruginosa [18]): 512 µg/mL (≈ 1470 µM) | MIC (Pseudomonas aeruginosa [19]): 256 µg/mL | MIC (Pseudomonas aeruginosa [20]): 512 µg/mL | MIC (Pseudomonas aeruginosa [21]): 512 µg/mL (≈ 1470 µM) | MIC (Pseudomonas aeruginosa [22]): 512 µg/mL | MIC (Pseudomonas aeruginosa [23]): 512 µg/mL (≈ 1470 µM) | MIC (Pseudomonas aeruginosa [24]): 8 µg/mL | MIC (Pseudomonas aeruginosa [25]): 256 µg/mL (≈ 733 µM) | MIC (Pseudomonas aeruginosa [26]): 8 µg/mL | MIC (Pseudomonas aeruginosa [27]): 8 µg/mL | MIC (Pseudomonas aeruginosa [28]): 512 µg/mL (≈ 1470 µM) | MIC (Pseudomonas aeruginosa [29]): > 1020 µg/mL
